From ChEMBL document CHEMBL1250515, “4-(3-Halo/amino-4,5-dimethoxyphenyl)-5-aryloxazoles and -N-methylimidazoles that are cytotoxic against combretastatin A resistant tumor cells and vascular disrupting in a cisplatin resistant germ cell tumor model” (J Med Chem, 2010)
pIC50: −log10 of the molar value. Active and inactive are the calls of the source. No cut-off for these calls is given here.

Assays:
[1] = Cytotoxicity against human 518A2 cells after 72 hrs by MTT assay; type: functional, cell-based; settings: 518A2, 72 h
Summary of the method: (§1)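 MTT read-out. HL-60 seeded at 5 × 10⁵/mL and adherent lines at 5 × 10⁴/mL, precultured 24 h, then exposed to compounds for 72 h at 37 °C, 5% CO₂. MTT final 0.05% (HL-60, 518A2) or 0.1% (others), 2 h. Formazan dissolved in SDS/DMSO/acetic acid; A570 minus A630. Quadruplicates; viability relative to controls; IC50 from four-parameter Hill fit.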

HL-60 [2] = assay: Cytotoxicity against human HL60 cells after 72 hrs by MTT assay; type: functional, cell-based; settings: HL-60, 72 h; summary of the method: as §1
HT-29 = assay: Cytotoxicity against human HT-29 cells after 72 hrs by MTT assay; type: functional, cell-based; settings: HT-29, 72 h; summary of the method: as §1
[3] = Cytotoxicity against human vinblastine-resistant KBV1 cells after 72 hrs by MTT assay; type: functional, cell-based; settings: KB-V1, 72 h; summary of the method: as §1
[4] = Cytotoxicity against human multidrug-resistant MCF7/Topo cells after 72 hrs by MTT assay; type: functional, cell-based; summary of the method: as §1
[5] = Cytotoxicity against human H12.1 cells after 96 hrs by SRB assay; type: functional, cell-based
Summary of the method: (§2)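 Germ cell tumor lines seeded on day 0 at densities ensuring exponential growth, exposed from day 1 to drug at 0.001–10 μM in medium. Surviving cells relative to untreated controls read on day 5 by sulforhodamine B colorimetric assay (96 h exposure). IC50 from four-parameter Hill fit of concentration-response curves.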

[6] = Cytotoxicity against human cisplatin-resistant 1411HP cells after 96 hrs by SRB assay; type: functional, cell-based; summary of the method: as §2
[7] = Inhibition of tubulin polymerization by fluorescence-based assay; settings: TDE = time-dependent effect
Summary of the method: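 Purified tubulin polymerization kit, fluorescence-based; polymerization followed as relative fluorescence units at excitation 360 nm and emission 465 nm. Compounds and reference agents tested at 3 μM. Four to five independent experiments.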

HL-60 [8] = assay: Induction of apoptosis in human HL60 cells at 10 uM after 16 hrs by TUNEL assay; type: functional
HL-60 [9] = assay: Induction of apoptosis in human HL60 cells assessed as intact mitochondria at 5 uM after 72 hrs relative to control; type: functional
HL-60 [10] = assay: Induction of apoptosis in human HL60 cells assessed as ROS production at 50 uM after 24 hrs by NBT reduction assay relative to control; type: functional
518A2 [11] = assay: Induction of apoptosis in human 518A2 cells assessed as ROS production at 50 uM after 24 hrs by NBT reduction assay relative to control; type: functional
518A2 [12] = assay: Induction of apoptosis in human 518A2 cells assessed as intact mitochondria at 5 uM after 72 hrs relative to control; type: functional
Gallus gallus [13] = species: Gallus gallus; assay: Antiangiogenic activity in vascular system of fertilized chicken embryo assessed as vessel shrinkage after 24 hrs by CAM assay; type: functional, tissue-based
Gallus gallus [14] = species: Gallus gallus; assay: Antiangiogenic activity in vascular system of fertilized chicken embryo assessed as complete degradation of vascular system after 3 days by CAM assay; type: functional, tissue-based
1411HP [15] = assay: Antitumor activity against human 1411HP cells xenografted in mouse assessed as intratumoral hemorrhage at 30 mg/kg, ip after 24 hrs; type: functional, organism-based; parameters: dose 30 mg/kg
Summary of the method: (§3)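 Mice carried subcutaneous left-flank xenografts from 10 million 1411HP cells in 150 μL PBS. After 4 weeks, two mice with tumors of ~1 cm³ received a single ip dose of 30 mg/kg. Tumors were inspected for swelling and hemorrhage after 24 h. Body weight was recorded twice weekly, and daily during therapy.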

1411HP [16] = assay: Antitumor activity against human 1411HP cells xenografted in mouse assessed as swelling of tumor at 30 mg/kg, ip after 24 hrs; type: functional, organism-based; parameters: dose 30 mg/kg; summary of the method: as §3
1411HP [17] = assay: Antitumor activity against human 1411HP cells xenografted in mouse assessed as slow regrowth of tumor at 30 mg/kg, ip single dose
1411HP [18] = assay: Antitumor activity against human 1411HP cells xenografted in mouse assessed as tumor regression at 20 mg/kg, ip qd for 2 days; type: functional, organism-based; parameters: dose 20 mg/kg
Summary of the method: (§4)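 Subcutaneous flank xenografts were grown from 10 million 1411HP cells in 150 μL PBS. Two mice with tumors of ~2.5 cm³ were dosed ip at 20 mg/kg on 2 consecutive days. Tumor volume was measured by caliper as a² × b × 0.5. Body weight was recorded twice weekly, and daily during therapy.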

1411HP [19] = assay: Antitumor activity against human 1411HP cells xenografted in mouse assessed as slow regrowth of tumor at 20 mg/kg, ip qd for 2 days; type: functional, organism-based; parameters: dose 20 mg/kg; summary of the method: as §4
Mus musculus [20] = assay: Toxicity in human 1411HP cells xenografted mouse at 20 mg/kg, ip qd for 2 days; type: organism-based; parameters: dose 20 mg/kg, route intraperitoneal; summary of the method: as §4
Mus musculus [21] = assay: Toxicity in human 1411HP cells xenografted mouse at 30 mg/kg, ip; type: organism-based; parameters: dose 30 mg/kg, route intraperitoneal; settings: in vivo; summary of the method: as §3
1411HP [22] = assay: Antitumor activity against human 1411HP cells xenografted in mouse assessed as tumor regression at 20 mg/kg, ip administered on day 16/17 and 35/36; type: functional, organism-based; parameters: dose 20 mg/kg
1411HP [23] = assay: Antitumor activity against human 1411HP cells xenografted in mouse assessed as prolonged periods of stabilization at 20 mg/kg, ip administered on day 16/17 and 35/36; type: functional, organism-based; parameters: dose 20 mg/kg
Mus musculus [24] = assay: Toxicity in human 1411HP cells xenografted mouse at 20 mg/kg, ip administered on day 16/17 and 35/36; type: organism-based; parameters: dose 20 mg/kg, route intraperitoneal; settings: in vivo
Mus musculus [25] = assay: Toxicity in human 1411HP cells xenografted mouse assessed as body weight change at 20 mg/kg, ip administered on day 16/17 and 35/36; type: organism-based; parameters: dose 20 mg/kg, route intraperitoneal; settings: in vivo

| Structure (SMILES) | pIC50 [1] | pIC50 (HL-60 [2]) | pIC50 (HT-29) | pIC50 [3] | pIC50 [4] | Activity (HL-60 [9]) [%] | Activity (HL-60 [10]) [%] | Activity (518A2 [11]) [%] | Activity (518A2 [12]) [%] | further results |
| --- | --- | --- | --- | --- | --- | --- | --- | --- | --- | --- |
| COc1ccc(-c2c(-c3cc(Br)c(OC)c(OC)c3)ncn2C)cc1N.Cl.Cl | 8.19 | 10.00 | 10.70 | 6.70 | 6.47 | 66 | 1.5 | 3.8 | 80 | pIC50 [5]: 7.66; pIC50 [6]: 7.27; inhibition [7]: tde; Activity (HL-60 [8]): 60%; Activity (Gallus gallus [13]): inactive; Activity (Gallus gallus [14]): inactive; Activity (1411HP [15]): Active; Activity (1411HP [16]): Active; Activity (1411HP [17]): Active |
| COc1ccc(-c2c(-c3cc(Br)c(OC)c(OC)c3)ncn2C)cc1F.Cl | 7.18 | 5.01 | 6.29 |  |  | 60 | 1.4 | 3.9 | 89 |  |
| COc1cc(-c2ncn(C)c2-c2ccc(N(C)C)cc2)cc(Cl)c1OC.Cl | 5.64 | 10.70 | 9.70 |  |  | 61 | 2.4 | 6 | 80 |  |
| COc1ccc(-c2c(-c3cc(N)c(OC)c(OC)c3)ncn2C)cc1F.Cl | < 5.00 | < 5.00 | < 4.30 |  |  | 90 | 1.2 | 1.4 | 98 |  |
| COc1ccc(-c2ocnc2-c2cc(N)c(OC)c(OC)c2)cc1N.Cl | 8.70 | 8.42 | 7.24 | 11.00 | 8.91 | 62 | 1.5 | 3.5 | 85 | Activity (HL-60 [8]): 60%; Activity (Gallus gallus [13]): inactive; Activity (Gallus gallus [14]): inactive |
| COc1ccc(/C=C\c2cc(OC)c(OC)c(OC)c2)cc1O [COMBRETASTATIN A4] | 7.74 | 10.00 | 5.44 | 9.40 | 6.30 |  |  |  |  |  |
| COc1cc(-c2ncoc2-c2ccc(N(C)C)cc2)cc(N)c1OC.Cl | 6.96 | 9.05 | < 4.82 |  |  | 62 | 1.4 | 3.3 | 82 |  |
| COc1cc(-c2ncn(C)c2-c2ccc3c(Cl)cn(C)c3c2)cc(N)c1OC.Cl | 5.51 | 10.40 | 7.85 | 6.80 | 8.42 | 60 | 1.6 | 6.4 | 77 |  |
| COc1ccc(-c2c(-c3cc(Cl)c(OC)c(OC)c3)ncn2C)cc1N.Cl.Cl | 7.21 | 9.70 | 10.22 | 6.40 | 6.49 | 65 | 1.8 | 4.4 | 80 | pIC50 [5]: 7.52; pIC50 [6]: 7.22; inhibition [7]: tde; Activity (HL-60 [8]): 60%; Activity (Gallus gallus [13]): Active; Activity (Gallus gallus [14]): Active; Activity (1411HP [15]): Active; Activity (1411HP [16]): Active; Activity (1411HP [18]): Active; Activity (1411HP [19]): Active; Activity (Mus musculus [20]): Non-toxic; Activity (Mus musculus [21]): Non-toxic; Activity (1411HP [22]): Active; Activity (1411HP [23]): Active; Activity (Mus musculus [24]): Non-toxic; Activity (Mus musculus [25]): Non-toxic |
| COc1ccc(-c2c(-c3cc(Cl)c(OC)c(OC)c3)ncn2C)cc1F.Cl | 6.40 | < 5.00 | 6.28 |  |  | 55 | 1.6 | 4.8 | 84 |  |
| COc1ccc(-c2c(-c3cc(OC)c(OC)c(OC)c3)ncn2C)cc1N | < 4.00 | < 4.00 | 7.19 | 6.52 | < 5.00 | 74 | 2.2 | 1.5 | 87 |  |
| COc1cc(-c2ncn(C)c2-c2ccc(N(C)C)cc2)cc(Br)c1OC.Cl | 6.07 | 9.70 | 8.37 |  |  | 63 | 1.6 | 6.7 | 82 |  |
| COc1ccc(-c2c(-c3cc(N)c(OC)c(OC)c3)ncn2C)cc1O.Cl | 5.55 | 5.34 | < 4.00 |  |  | 76 | 1.1 | 1.8 | 94 |  |
